Arr AP2 block: inhibitors of beta-arrestin/AP2 binding, primary screen, biochemical, GPCR trafficking, flow cytometry; beta-arrestin 1 C-terminal peptide binding to AP2 beta2-adaptin appendage (human); FITC-arrestin peptide / GST-AP2 beads; AP2 beta2 appendage carries R879A mutation; inhibition, % at 10 µM; 340,000 compounds, 0.31% hits; AID 504490, 2011;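 active means inhibition above a set limit, near 3 SD of compounds lacking own fluorescence, cut at about 54% in these data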
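System: GST-tagged AP2 beta2-adaptin appendage (R879A) on 4 µm glutathione beads / Reagent: FITC-arrestin peptide, 50 nM / Detection: HyperCyt-sampled flow cytometry, FL1 channel, ex 488/em 535 nm / Timing: 12 min plus 1 h, RT / Buffer or medium: PBS plus Tween 20 (0.05%) and BSA (0.1%)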
Neddylation inh: inhibitors of cullin neddylation, primary screen, biochemical, TR-FRET, uHTS, NAE and Ubc12. NEDD8-conjugating enzyme Ubc12 (Homo sapiens) + NEDD8-activating enzyme E1 regulatory …. inhibition, % at 25 µM. 360,000 compounds, 0.58% hits. AID 651699, 2012; in the data active means inhibition above about 36%
Target sequence (P61081 whole entry, looked up): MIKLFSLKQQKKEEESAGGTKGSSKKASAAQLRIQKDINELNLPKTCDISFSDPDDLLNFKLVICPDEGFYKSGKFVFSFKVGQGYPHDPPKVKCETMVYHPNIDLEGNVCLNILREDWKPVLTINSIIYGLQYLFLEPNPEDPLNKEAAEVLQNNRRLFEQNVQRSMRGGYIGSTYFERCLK
Target sequence (Q13564 whole entry, looked up): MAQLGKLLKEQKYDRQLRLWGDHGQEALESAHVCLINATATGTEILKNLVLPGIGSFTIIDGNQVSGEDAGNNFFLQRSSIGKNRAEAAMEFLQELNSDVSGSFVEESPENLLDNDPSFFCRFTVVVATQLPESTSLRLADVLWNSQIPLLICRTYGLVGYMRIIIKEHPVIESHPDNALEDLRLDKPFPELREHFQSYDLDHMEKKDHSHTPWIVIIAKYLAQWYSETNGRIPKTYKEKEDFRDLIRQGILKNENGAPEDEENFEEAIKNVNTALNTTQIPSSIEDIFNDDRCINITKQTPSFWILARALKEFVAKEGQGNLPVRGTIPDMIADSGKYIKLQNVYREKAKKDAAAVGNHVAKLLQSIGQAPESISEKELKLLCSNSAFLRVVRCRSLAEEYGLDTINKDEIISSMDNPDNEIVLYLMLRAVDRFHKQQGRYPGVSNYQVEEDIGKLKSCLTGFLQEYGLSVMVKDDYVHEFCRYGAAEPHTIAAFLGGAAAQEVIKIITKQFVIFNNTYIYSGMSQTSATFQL
Efflux pump mplx: inhibitors of Candida efflux pumps in yeast, primary screen, S. cerevisiae, Nile Red, multiplex | inhibition, % at 10 µM | S. cerevisiae Candida pump triplex | AID 485275, 2010 | 330,000 compounds, 0.44% hits;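 active means plate passing quality check with inhibition over a set limit, or well fluorescence over plate mean plus 4 SD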;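 further: Nile Red retained in pooled yeast measured as flow cytometry median fluorescence; higher means more Nile Red kept so more efflux inhibition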
DSG3 Ab inh: inhibitors of pemphigus antibody binding to DSG3, primary screen, biochemical, bead-based, flow cytometry, scFv-GFP. DSG3-coupled beads, scFv-anti-DSG3-GFP binding; active compounds read low. binding (percent of control), % at 10 µM. 310,000 compounds, 0.48% hits. AID 588358, 2011;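 active means binding more than 3 SD below its plate's average and above zero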;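 further: hits lower antibody fragment binding to DSG3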
Neddyl inh conf: blockade of NEDD8 conjugation to cullin – biochemical, TR-FRET, single concentration, confirmation. shares compounds with Neddylation inh. TR-FRET cullin neddylation biochemical assay. calls only at 25 µM. 1,800 compounds, 13% hits. AID 652217, 2013; in the data active means inhibition above about 40%;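 further: neddylation substrate is the cullin 1 ring ligase complex with SKP2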
Hits are given with their value; n = inactive; u = inconclusive; x = no result given; + = active, no number. Only some compounds are listed: those with a hit (about 1.7% of all), similar ones and a draw of the others.

SMILES	Arr AP2 block	Neddylation inh	Efflux pump mplx	DSG3 Ab inh	Neddyl inh conf
CC(=O)Nc1ccc(S(=O)(=O)N(CC(=O)NC2CC2)Cc2ccccc2)cc1	n	n	n	n	x
CCN(CC)c1ccc(/C=N/NC(=O)c2c(Cl)c(C)nn2C)cc1	n	38.2	n	n	n
Cc1cc(C)c(O)c(CN(C)Cc2cc(Cl)cc(Cl)c2O)c1	n	38	x	n	n
O=C(O)c1cc(-c2ccc(/C=C3\NC(=O)N(c4ccc(Cl)cc4)C3=O)o2)ccc1Cl	n	65	n	n	x
COC(=O)C1=C(C)N(Cc2cccnc2)C(=O)/C1=C\c1sccc1C	n	n	n	n	x
COc1cc(/C=C2\SC(=S)N(Nc3ccccc3)C2=O)ccc1O	n	n	n	n	x
COc1ccc(NC(=O)c2ccc(-c3ccc(C(C)=O)cc3)o2)cn1	n	38.0	n	n	n
Cc1ccccc1NC(=O)CSc1ccc(-c2ccc(-n3cccn3)cc2)nn1	n	n	n	n	x
COc1ccc(NC(=O)C2CCCN2C(=O)Nc2ccc(OC)cc2)cc1 (centres undefined)	n	n	x	x	x
CC(C)[C@H](NC(=O)c1ccc(Cl)cc1)C(=O)OCC(=O)N1CCN(c2ccccc2)CC1	n	n	n	n	x
COc1ccc2c(C=O)c[nH]c2c1	n	n	n	n	x
COc1cc(C=NNC(=O)c2ccc(NS(=O)(=O)c3cccs3)cc2)cc(Br)c1O	n	50	n	x	+
COc1ccc(/C=N\NC(=O)c2ccc(-c3ccccc3)cc2)cc1COC(C)=O	n	46.5	n	n	n
Cc1cccc(/C=N/NC(=O)CN2CCCCCCC2)c1	n	n	n	n	x
CC(C)OC(=O)/C(=C/c1ccc2c(c1)c1ccccc1n2C)NC(=O)c1ccccc1	n	46	n	n	n
Cc1ccc(-n2sc3ccccc3c2=O)cc1S(=O)(=O)N1CCCCC1	90	n	2.4	12	x
O=C(COC(=O)/C=C/c1ccccc1)Nc1ccc2c(c1)OCCO2	n	n	n	-4.7	x
c1ccc2nc(N3CCCC3)c(N3CCCC3)nc2c1	n	46.3	n	u	x
COc1ccc(Nc2nnc(-c3ccc(C)cc3)c3ccccc23)cc1C(=O)N1CCCCC1	n	44	n	n	n
O=c1c2ccccc2c(/C=N/c2n[nH]c(CCCO)n2)c(O)n1-c1ccccc1Cl	n	n	n	n	x
O=C(/C=C(\O)c1ccccc1)C(=O)NNC(=O)c1ccccc1[N+](=O)[O-]	n	n	n	n	x
O=C(NCC1CCCO1)C(c1ccc(N2CCOCC2)cc1)N(C(=O)Cn1nnc2ccccc21)c1ccccc1F (centres undefined)	n	n	n	n	x
O=C(N/N=C/C=C\c1ccco1)c1ccccn1	n	61	n	n	n
COc1ccc(S(=O)(=O)N2CCN(C(=O)c3ccco3)CC2)cc1C(C)(C)C	n	n	n	n	x
Cc1ccc(S(=O)(=O)C(C#N)c2nc3ccccc3nc2N2CC(C)OC(C)C2)cc1C (centres undefined)	n	x	n	n	x
SMILES	Arr AP2 block	Neddylation inh	Efflux pump mplx	DSG3 Ab inh	Neddyl inh conf
C(=C\c1ccc2nncn2c1)/c1ccccc1	x	45	x	x	+
COc1ccc(-c2coc3c(C(=O)NC4CCCCC4)cccc23)c(C)c1	x	n	x	x	x
CCOc1ccc2[nH]c3ncccc3c(=O)c2c1	n	46.7	n	n	+
O=C(NCc1cccs1)c1ccc(Cl)c(S(=O)(=O)N2CCOCC2)c1	x	n	x	n	x
COc1ccc(-c2ccc(C(=O)NCc3ccc(C(F)(F)F)cc3)c3occc23)c(C)c1	x	40	x	x	n
Cc1c2ccccc2nc2ccccc12	n	50.4	n	x	n
CC1(C)C(=O)OC(/C=C/c2cccc([N+](=O)[O-])c2)C(C)(C)C1=O (centres undefined)	n	n	n	x	x
Cc1cc(NC(=O)Cc2ccc(Br)cc2)no1	n	n	n	n	x
CCc1nc(N2CCN(Cc3ccc4c(c3)OCO4)CC2)c2oc3ccccc3c2n1	n	44.0	n	n	n

Screens from PubChem BioAssay.
